Screening data as filed in PubChem.
MC4R antag cAMP: human MC4R antagonism in cAMP assay | P32245 | MC4R-expressing cells, MTII-stimulated cAMP, LANCE TR-FRET | inhibition, % at 6.5 µM | hit rate 0.48% among 360,000 | AID 540295;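 active = inhibition above its plate's cutoff, the mean of tested wells on that plate plus 3 SD, cut at about 29% in these data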
Target sequence (P32245 whole entry, looked up): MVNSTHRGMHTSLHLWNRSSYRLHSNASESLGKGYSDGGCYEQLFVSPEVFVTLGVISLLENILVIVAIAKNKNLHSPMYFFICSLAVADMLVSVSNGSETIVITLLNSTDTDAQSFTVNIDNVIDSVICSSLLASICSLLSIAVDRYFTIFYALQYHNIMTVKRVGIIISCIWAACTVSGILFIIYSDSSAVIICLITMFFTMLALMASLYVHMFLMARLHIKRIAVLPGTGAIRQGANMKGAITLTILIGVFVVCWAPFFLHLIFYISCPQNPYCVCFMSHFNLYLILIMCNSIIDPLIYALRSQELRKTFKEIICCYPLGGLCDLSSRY
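material = U2OS cells stably expressing human melanocortin 4 receptor (MC4R) | also added = Melanotan II challenge | dosing = single nominal compound dose of 6.5 µM | detection = TR-FRET with Eu-cAMP and labeled anti-cAMP, 671 nm | replication = singlicate | timing = compound 30 min, challenge 1 h, detection 1 h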
TAAR1 ag: human TAAR1 agonism. Q96RJ0. hit rate 0.99% among 360,000. activation, % at 3 µM. CHO RD-HGA16 TAAR1, Fluo-8 calcium fluorescence; vehicle wells 0%, saturating PEA agonist 100%;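 active = activation above the mean activation of all test compounds in the run plus 3 SD, cut at about 38% in these data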
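System: CHO-derived RD-HGA16 cells with stable Gα16 and human TAAR1 / Times: 17-24 h plating, Fluo-8 75 min 37 °C, 30 min RT / Technique: calcium-sensitive Fluo-8 signal, excitation 470-495, emission 515-575 nm / Measure: % activation relative to PEA EC100 response / Benchmarks: DMSO and PEA EC100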
TAAR1 antag: human TAAR1 antagonism; CHO RD-HGA16 TAAR1, Fluo-8 calcium fluorescence, antagonist; hit rate 1.5% among 360,000; Q96RJ0; AID 624466; inhibition, % at 3 µM;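 active = inhibition above a per-plate cutoff, the mean inhibition of test compounds on that plate plus 3 SD, cut at about 49% in these data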
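test system = CHO RD-HGA16 cells bearing hTAAR1 | replication = singlicate | controls = DMSO-only wells and EC80 β-PEA-stimulated wells | reagent = EC80 β-phenethylamine stimulus | read-out basis = percent inhibition of PEA-evoked calcium signal, max/basal emission ratio | schedule = seeding 17-24 h prior, 75-min 37 °C, 30-min RT dye loading | signal = kinetic Fluo-8 calcium fluorescence measurement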
MC4R ag barr: agonists of human melanocortin 4 receptor (MC4R) beta-arrestin | P32245 | U2OS MC4R beta-arrestin complementation, luminescence; percent of melanotan II response, DMSO zero | activation, % at 8.9 µM | hit rate 0.98% among 360,000;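 active = activation above a per-plate cutoff, the mean activation of sample wells on that plate plus 3 SD, cut at about 8% in these data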
Beta2AR agonist: activates human beta-2 adrenergic receptor causing internalization. Am2.2-beta2AR cells, FAP receptor internalization, flow cytometry. P07550. hit rate 0.43% among 340,000. AID 504454. response, % (concentration not given with the values);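 active = response above a set limit, near 3 SD of response in nonfluorescent compounds, cut at about 42% in these data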
HTR2A ag: mouse HTR2A agonism via beta-arrestin recruitment; CHO-K1 mHTR2A beta-arrestin complementation, luminescence; percent of 30 µM serotonin response; activation, % at 7.6 µM; hit rate 0.66% among 360,000;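 active = activation above a run cutoff, the mean activation of all tested compounds plus 3 SD, cut at about 14% in these data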
TAAR1 ag confirm: confirmation of human TAAR1 agonists. shares compounds with TAAR1 ag. hit rate 82% among 2,400. AID 651783. activation, % at 3 µM. CHO RD-HGA16 TAAR1, Fluo-8 calcium fluorescence; scaled: DMSO 0%, maximal phenethylamine 100%;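 active = activation above a cutoff set at the run's mean compound activation plus 3 SD, cut at about 39% in these data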
Ga16 nonsel ag: counter-screen for TAAR1 agonists: nonselective agonists in parental cells; shares compounds with TAAR1 ag; CHO-Ga16 parental, Fluo-8 calcium fluorescence; normalized to maximal ATP response, DMSO zero; activation, % at 3 µM; hit rate 50% among 2,400;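 active = activation above the run cutoff, the mean activation over all tested wells plus 3 SD, cut at about 12% in these data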
TAAR1 desens: human TAAR1 agonist that also desensitizes the receptor. CHO RD-HGA16 hTAAR1, Fluo-8 calcium, beta-PEA response inhibition. hit rate 46% among 2,400. inhibition, % at 3 µM. shares compounds with TAAR1 ag;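 active = inhibition above the run cutoff, the mean inhibition of all test compounds plus 3 SD, cut at about 49% in these data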;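 note: beta-PEA stimulus applied at its EC80; loss of beta-PEA calcium signal after compound pretreatment read as receptor desensitization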
Ga16 nonsel ant: nonselective Ga16 antagonist in TAAR1 agonist counter-screen. shares compounds with TAAR1 ag. CHO-Ga16 ATP-induced calcium, Fluo-8 fluorescence. inhibition, % at 3 µM. hit rate 39% among 2,400. AID 651952;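 active = inhibition above the plate's mean compound inhibition plus 3 SD, computed per plate, cut at about 22% in these data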
A number is an active result; n = inactive; x = not tested or not shown. Shown are actives, neighbours in structure and some others; about 4.3% of the full set was active somewhere.

SMILES | MC4R antag cAMP | TAAR1 ag | TAAR1 antag | MC4R ag barr | Beta2AR agonist | HTR2A ag | TAAR1 ag confirm | Ga16 nonsel ag | TAAR1 desens | Ga16 nonsel ant
O=C(NCCc1ccccc1)C1CCCN(S(=O)(=O)c2cccc3nsnc23)C1 (configuration not stated) | n | 97 | 72 | n | n | n | 85 | n | 91 | n
CCN1CCN(CCNC(=O)c2ccc3c(c2)N(Cc2ccc(F)cc2)C(=O)/C(=C/c2ccccc2)S3)CC1 | n | n | n | n | n | n | x | x | x | x
CCc1c(-c2cccc(Cl)c2)ncn1CCc1ccccc1OC | x | n | n | x | x | x | x | x | x | x
CN1/C(=C\C=C2/SC(=S)N(CC(=O)O)C2=O)C(C)(C)c2ccccc21 | n | 235 | 84 | n | n | n | 114 | 121 | 66 | 61
CCC[C@H]1CN(c2ccc(Br)cc2)C(=O)[C@@H]1CC(=O)Nc1ccc(OC)cc1 | n | n | n | n | x | n | x | x | x | x
Nc1nonc1-n1nnc(C(=O)N/N=C/c2ccccn2)c1-c1ccccc1 | n | n | n | n | n | n | x | x | x | x
FC(F)(F)c1ccccc1Cc1c(-c2ccc(Cl)cc2)nc2c3ccccc3ccn12 | x | n | n | x | x | n | x | x | x | x
O=C(COCC(=O)N/N=C/c1ccc(F)cc1)N/N=C/c1ccc(F)cc1 | n | 54 | n | n | n | n | 66 | n | n | n
O=Cc1cc(OCc2ccccc2)ccc1[B-](F)(F)F | n | n | n | n | n | n | x | x | x | x
C(#Cc1ccccc1)CN1CCN(c2ccccn2)CC1 | n | n | n | n | n | n | x | x | x | x
CC(C)(C)c1ccc(C(=O)NCCC(=O)N2CCCC2)cc1 | n | n | n | n | n | n | x | x | x | x
CN1\C(=C/C=C/C=C/C=[N+](C)C)C(C)(C)c2ccccc21 | n | 715 | 109 | n | n | n | 81 | 110 | 69 | 75
Cc1ccc(-c2nn(-c3ccccc3)cc2CSC(=N)N)cc1 | n | 76 | n | n | n | n | 84 | 27 | n | 25
COc1cc(-c2n[nH]c(=S)n2/N=C/c2cccn2C)cc(OC)c1OC | n | 138 | 71 | n | n | n | 139 | 113 | 97 | 79
COc1ccc(CCC(=O)NCCS(=O)(=O)N2CCN(c3ccccc3)CC2)cc1 | n | n | n | n | n | n | x | x | x | x
Cc1cccc(C(=O)NC(=S)NNC(=O)COc2c(C)cccc2C)c1 | n | 126 | 90 | n | n | n | 143 | 119 | 96 | 63
O=C(NCc1ccccc1)c1cc(C2CCCCN2C(=O)c2cccs2)on1 (configuration not stated) | n | n | n | n | x | n | x | x | x | x
COc1ccc(Cl)cc1-c1cc(C(=O)NCc2cccs2)[nH]n1 | n | n | n | n | x | n | x | x | x | x
CCN(CC)c1ccc(/C=C(/C#N)c2nc3ccccc3[nH]2)c(OC(C)C)c1 | n | 92 | 99 | n | n | n | n | 30 | 65 | 64
COc1cc(CN2CCNC(=O)C2CC(=O)N2CCc3ccccc3C2)cc(OC)c1 (configuration not stated) | n | 66 | n | n | n | n | 68 | n | n | n
